Measured values reported in ChEMBL document CHEMBL4118256, “Second Generation of Mannich Base-Type Derivatives with in Vivo Activity against Trypanosoma cruzi” (J Med Chem, 2018).
The source made the active and inactive calls. No cut-off for these calls is given here.

Columns and labels:
[1] = test system: Mus musculus; test: Toxicity in Balb/c mouse assessed as death at 20 mg/kg, po once daily for 5 consecutive days starting from day 75 post infection; type: organism-based; details: in vivo
Outline: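 Female BALB/c mice (8-10 weeks, 20-25 g), groups of six, infected i.p. with 5 x 10^5 Arequipa bloodstream trypomastigotes. Dosing was oral, 20 mg·kg-1 per day for 5 days, given as a 2 mg·mL-1 suspension in 5% DMSO/0.5% hydroxypropyl methylcellulose. Treatment started day 10 pi (acute phase) or day 75 pi (chronic phase). Deaths and body-mass loss were monitored during and after treatment.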

[2] = test system: Trypanosoma cruzi; test: Antitrypanosomal activity against Trypanosoma cruzi MHOM/Pe/2011/Arequipa DTU 5 trypamastigotes infected in Balb/c mouse assessed as reduction in parasitaemia level at 20 mg/kg, po once daily for 5 consecutive days starting from day 10 post infection measured on day 47 post infection by Neubauer chamber method; type: functional, organism-based
Outline: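 Six female BALB/c mice per group, infected i.p. with 5 x 10^5 Arequipa bloodstream trypomastigotes in PBS. Oral dosing once daily for 5 days from day 10 pi, 20 mg·kg-1 per day in aqueous 5 % DMSO/0.5 % HPMC, vehicle to controls. Blood trypomastigotes counted in a Neubauer chamber (parasites·mL-1); means ± SD.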

[3] = test system: Trypanosoma cruzi; test: (§1) Antitrypanosomal activity against Trypanosoma cruzi MHOM/Pe/2011/Arequipa DTU 5 trypamastigotes infected in Balb/c mouse assessed as reduction in parasitaemia reactivation in adipose tissue at 20 mg/kg, po pretreated once daily for 5 consecutive days starting from day 75 post infection followed by cyclophosphamide-induced immunosuppression on day 100 post infection every 4 days for a maximum of 3 doses measured on day 127 post infection by PCR method; type: functional; parameters: scale not given: the % may be the effect or the level left; details: pooled result: one value given for 9 cell lines, strains, targets or settings
Outline: (§2)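 Necropsy on day 127 pi after oral treatment and cyclophosphamide immunosuppression. Tissue DNA was amplified by PCR targeting the ~300 bp T. cruzi SOD gene, 200 nM each primer, 30 cycles with 55.5 °C annealing. Products run on 2 % agarose; positive organs counted out of six mice.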

[4] = test system: Trypanosoma cruzi; test: as §1, with “10” for “75”; type: functional; parameters: scale not given: the % may be the effect or the level left; outline: as §2
[5] = test system: Trypanosoma cruzi; test: as §1, with “bone marrow” for “adipose”, “10” for “75”; type: functional; parameters: scale not given: the % may be the effect or the level left; outline: as §2
[6] = test system: Trypanosoma cruzi; test: as §1, with “spleen” for “adipose”, “10” for “75”; type: functional; parameters: scale not given: the % may be the effect or the level left
[7] = test system: Mus musculus; test: (§3) Nephrotoxicity in Balb/c mouse infected with Trypanosoma cruzi MHOM/Pe/2011/Arequipa DTU 5 trypamastigotes assessed as decrease in urea level in serum at 20 mg/kg, po once daily for 5 consecutive days starting from day 75 post infection measured on day 127 post infection by biochemical analysis relative to control; type: toxicity, organism-based; parameters: scale not given: the % may be the effect or the level left; details: in vivo
[8] = test system: Mus musculus; test: as §3, with “uric acid” for “urea”, “81” for “127”; type: toxicity, organism-based; parameters: scale not given: the % may be the effect or the level left; details: in vivo
[9] = test system: Mus musculus; test: as §3, with “Cardiotoxicity” for “Nephrotoxicity”, “ratio of creatine kinase” for “urea level”, “muscle to brain” for “serum”, “81” for “127”; type: toxicity, organism-based; parameters: scale not given: the % may be the effect or the level left; details: in vivo
Outline: (§4)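 Serum clinical chemistry in Arequipa-infected female BALB/c mice. Oral 20 mg·kg-1 per day for 5 days, started day 10 or day 75 pi. Samples taken at day 16 pi or day 81 pi, and on necropsy day. Markers: CK-MB and LDH (U/L), AST, ALT and alkaline phosphatase (U/L), total bilirubin. Results scored relative to infected untreated controls; uninfected reference n = 15.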

[10] = test system: Mus musculus; test: as §3, with “Hepatotoxicity” for “Nephrotoxicity”, “increase” for “decrease”, “ratio of serum AST to GOT” for “urea”, “level” for “level in serum”, “81” for “127”; type: toxicity, organism-based; details: in vivo
[11] = test system: Mus musculus; test: as §3, with “Hepatotoxicity” for “Nephrotoxicity”, “increase” for “decrease”, “ratio of serum ALT to GPT” for “urea”, “level” for “level in serum”, “81” for “127”; type: toxicity, organism-based; details: in vivo
[12] = test system: Mus musculus; test: as §3, with “Hepatotoxicity” for “Nephrotoxicity”, “increase” for “decrease”, “total bilirubin” for “urea”, “level” for “level in serum”, “10” for “75”, “16” for “127”; type: toxicity, organism-based; details: in vivo
[13] = test system: Mus musculus; test: as §3, with “Hepatotoxicity” for “Nephrotoxicity”, “increase” for “decrease”, “alkaline phosphatase” for “urea”, “level” for “level in serum”, “10” for “75”, “16” for “127”; type: toxicity, organism-based; details: in vivo
[14] = test system: Mus musculus; test: as §3, with “Hepatotoxicity” for “Nephrotoxicity”, “increase” for “decrease”, “alkaline phosphatase” for “urea”, “level” for “level in serum”, “81” for “127”; type: toxicity, organism-based; details: in vivo
[15] = test system: Trypanosoma cruzi; test: as §1, with “in stomach” for “in adipose”, “at 100” for “at 20”; type: functional; parameters: scale not given: the % may be the effect or the level left
[16] = test system: Mus musculus; test: as §3, with “Cardiotoxicity in” for “Nephrotoxicity in”, “in ratio of creatine kinase” for “in urea level”, “in muscle to brain” for “in serum”, “at 100” for “at 20”; type: toxicity, organism-based; parameters: scale not given: the % may be the effect or the level left; details: in vivo
[17] = test system: Mus musculus; test: as §3, with “Cardiotoxicity” for “Nephrotoxicity”, “serum LDH” for “urea”, “level” for “level in serum”, “[…],” for “20 mg/kg,”, “10” for “75”, “16” for “127”; type: toxicity, organism-based; parameters: scale not given: the % may be the effect or the level left; details: in vivo; outline: as §4
[18] = test system: Trypanosoma cruzi; test: Antitrypanosomal activity against Trypanosoma cruzi MHOM/Pe/2011/Arequipa DTU 5 trypamastigotes infected in Balb/c mouse assessed as parasitaemia reactivation at 100 mg/kg, po pretreated once daily for 5 consecutive days starting from day 75 post infection followed by cyclophosphamide-induced immunosuppression on day 100 post infection every 4 days for a maximum of 3 doses measured up to 1 week post immunosuppression by Neubauer chamber method; type: functional
[19] = test system: Mus musculus; test: (§5) Hepatotoxicity in Balb/c mouse infected with Trypanosoma cruzi MHOM/Pe/2011/Arequipa DTU 5 trypamastigotes assessed as increase in ratio of serum AST to GOT level at […], po once daily for 5 consecutive days starting from day 75 post infection measured on day 81 post infection by biochemical analysis relative to control; type: toxicity, organism-based; details: in vivo
[20] = test system: Mus musculus; test: as §5, with “127” for “81”; type: toxicity, organism-based; details: in vivo
[21] = test system: Mus musculus; test: as §5, with “ALT” for “AST”, “GPT” for “GOT”, “10” for “75”, “127” for “81”; type: toxicity, organism-based; details: in vivo
[22] = test system: Mus musculus; test: as §5, with “ALT” for “AST”, “GPT” for “GOT”, “127” for “81”; type: toxicity, organism-based; details: in vivo
[23] = test system: Mus musculus; test: as §3, with “as increase” for “as decrease”, “at […]” for “at 20”, “day 10” for “day 75”, “day 16” for “day 127”; type: toxicity, organism-based; details: in vivo
[24] = test system: Mus musculus; test: as §3, with “as increase” for “as decrease”, “in uric acid” for “in urea”, “at […]” for “at 20”, “day 10” for “day 75”, “day 16” for “day 127”; type: toxicity, organism-based; details: in vivo
[25] = test system: Mus musculus; test: as §3, with “as increase” for “as decrease”, “in uric acid” for “in urea”, “at […]” for “at 20”, “day 10” for “day 75”; type: toxicity, organism-based; details: in vivo
[26] = test system: Mus musculus; test: as §3, with “Hepatotoxicity” for “Nephrotoxicity”, “alkaline phosphatase” for “urea”, “level” for “level in serum”, “[…],” for “20 mg/kg,”, “81” for “127”; type: toxicity, organism-based; parameters: scale not given: the % may be the effect or the level left; details: in vivo; outline: as §4

## O=C(Cn1ccnc1[N+](=O)[O-])NCc1ccccc1 [BENZNIDAZOLE]
[1]
  Activity: Non-Toxic
[2]
  Activity: inactive
[3]
  Activity: 55%
[4]
  Activity: 33%
[5]
  Activity: 33%
[6]
  Activity: 33%
[7]
  Activity: <= 30%
[8]
  Activity: > 40%
[9]
  Activity: <= 10%
[10]
  Activity: <= 20%
[11]
  Activity: <= 20%
[12]
  Activity: <= 20%
[13]
  Activity: <= 20%
[14]
  Activity: > 40%

## COc1ccc(C(=O)CCN2CCN(c3ccc(Cl)cc3)CC2)cc1
[15]
  Activity: 78%
[16]
  Activity: <= 10%
[17]
  Activity: <= 20%
[18]
  Activity: 20%

## COc1ccc(C(=O)CCN2CCN(c3ccc([N+](=O)[O-])cc3)CC2)cc1
[19]
  Activity: <= 30%
[20]
  Activity: <= 20%
[21]
  Activity: <= 30%
[22]
  Activity: <= 10%

## COc1ccc(C(=O)CCN2CCN(c3ccc(F)cc3)CC2)cc1
[23]
  Activity: <= 30%
[24]
  Activity: <= 20%
[25]
  Activity: <= 10%
[26]
  Activity: <= 10%
